In ChEMBL document CHEMBL1137770, “Biological activity of endomorphin and [Dmt1]endomorphin analogs with six-membered proline surrogates in position 2” (Bioorg Med Chem, 2009):
pIC50: −log10 of the molar value. The source made the active and inactive calls. Square brackets hold non-standard residues; d marks the D form. Peptide text beside a SMILES is read from it. Inp = O=C(O)C1CCNCC1

Columns and labels:
Mu-type opioid receptor [1] = target: Mu-type opioid receptor (Rattus norvegicus, UniProt P33535); assay: Displacement of [3H]DAMGO from mu opioid receptor in Wistar rat brain membrane; type: cell membranes
[2] = target: Delta-type opioid receptor (Rattus norvegicus, UniProt P33533); assay: Displacement of [3H][Ile5,6]deltorphin-2 from delta opioid receptor in Wistar rat brain membrane; type: cell membranes
Rattus norvegicus = species on record: Rattus norvegicus; assay: Selectivity ratio of IC50 for delta opioid receptor to IC50 for mu opioid receptor in Wistar rat brain membrane; type: cell membranes
How it was run: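 Wistar rat brain crude membranes incubated 120 min at 25 °C with peptide and 0.5 nM [3H]DAMGO (MOR) or 0.5 nM [3H][Ile5,6]deltorphin-2 (DOR) in 50 mM Tris/HCl pH 7.4 with 5 mM MgCl2, 1 mM EDTA, 100 mM NaCl, bacitracin.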

[3] = Stability in rat brain homogenates assessed as degradation half life; type: ADME, tissue-based; settings: brain homogenate
How it was run: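 Pooled rat brain homogenate (in 50 mM Tris-HCl pH 7.4, 10 mg protein/ml aliquot) incubated with 0.5 mM peptide stock at 37 °C for 0-60 min; stopped on ice with 1 M HCl, centrifuged. Remaining peptide peak area regressed as ln(A/A0) versus time for k; t1/2 = ln2/k. Three experiments in duplicate.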

Mus musculus [4] = assay: Antinociceptive activity in Swiss albino CD1 mouse assessed as inhibition of paw licking at 100 ng, icv by hot plate test; type: functional, organism-based
How it was run: (§1)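 Male Swiss albino CD1 mice (20-22 g), peptide given i.c.v. into left ventricle in 0.9% NaCl. Placed on 55±0.5 °C hot plate 5 min post-injection; latency to paw licking (also rearing, jumping) versus saline-injected controls; cut-off 240 s. Dose-response curves; mean ± SEM, 10 mice per group.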

Mus musculus [5] = assay: Antinociceptive activity in iv dosed Swiss albino CD1 mouse assessed as inhibition of paw licking by hot plate test; type: functional, organism-based
Mus musculus [6] = assay: Antinociceptive activity in Swiss albino CD1 mouse assessed as duration of inhibition of paw licking at 0.1 ng, icv by hot plate test; type: functional
How it was run: (§2)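 Male Swiss albino CD1 mice (20-22 g), i.c.v. injection into left ventricle in 0.9% NaCl. Hot plate at 55±0.5 °C; latencies to paw licking, rearing and jumping, cut-off 240 s; saline controls. Time-course readings at 5, 10, 20, 30, 45, 60, 90, 120, 150 and 180 min after dosing; duration of effect recorded.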

Mus musculus [7] = assay: Antinociceptive activity in icv dosed Swiss albino CD1 mouse assessed as inhibition of paw licking by hot plate test in presence of MOR antagonist beta-funaltrexamine; type: functional, organism-based
How it was run: (§3)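 CD1 male mice given peptide i.c.v. in 0.9% NaCl with MOR antagonist β-funaltrexamine (1 µg). Hot plate at 55±0.5 °C, 240 s cut-off; latencies to paw licking, rearing and jumping versus controls. Mean ± SEM of 10 mice per group; two-way ANOVA followed by Student-Newman-Keuls test.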

Mus musculus [8] = assay: Antinociceptive activity in icv dosed Swiss albino CD1 mouse assessed as inhibition of rearing by hot plate test in presence of MOR antagonist beta-funaltrexamine; type: functional, organism-based; how it was run: as §3
Mus musculus [9] = assay: Antinociceptive activity in icv dosed Swiss albino CD1 mouse assessed as inhibition of jumping by hot plate test in presence of MOR antagonist beta-funaltrexamine; type: functional, organism-based; how it was run: as §3
Mus musculus [10] = assay: Antinociceptive activity in Swiss albino CD1 mouse assessed as duration of inhibition of rearing at 0.1 ng, icv by hot plate test; type: functional; how it was run: as §2
Mus musculus [11] = assay: Antinociceptive activity in Swiss albino CD1 mouse assessed as duration of inhibition of jumping at 0.1 ng, icv by hot plate test; type: functional; how it was run: as §2
Mu-type opioid receptor [12] = target: T1, Mu-type opioid receptor (Homo sapiens, UniProt P35372); assay: Binding affinity to recombinant OPRM1 receptor immobilized on biosensor assessed as association rate constant by BIAcore X system
How it was run: (§4)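 Surface plasmon resonance at 37 °C: recombinant OPRM1 protein immobilised on CM5 chip by amine coupling (10 µg/ml in 10 mM sodium acetate, pH 5.0). Peptides at about 0.4 mM in HBS (10 mM HEPES, 150 mM NaCl, 3 mM EDTA, 0.005% P20, pH 7.4) injected 30 s at 20 µl/min; association/dissociation RU fitted for ka and kd.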

Mu-type opioid receptor [13] = target: T1, Mu-type opioid receptor; assay: Binding affinity to recombinant OPRM1 receptor immobilized on biosensor assessed as dissociation rate constant by BIAcore X system; how it was run: as §4
Mus musculus [14] = assay: Antinociceptive activity in icv dosed Swiss albino CD1 mouse assessed as inhibition of paw licking by hot plate test; type: functional, organism-based; how it was run: as §1
Mus musculus [15] = assay: Antinociceptive activity in Swiss albino CD1 mouse assessed as duration of inhibition of paw licking at 3 ng, icv by hot plate test; type: functional; how it was run: as §2
Mus musculus [16] = assay: Antinociceptive activity in Swiss albino CD1 mouse assessed as duration of inhibition of rearing at 3 ng, icv by hot plate test; type: functional; how it was run: as §2
Mus musculus [17] = assay: Antinociceptive activity in Swiss albino CD1 mouse assessed as duration of inhibition of jumping at 3 ng, icv by hot plate test; type: functional; how it was run: as §2
Mus musculus [18] = assay: Antinociceptive activity in Swiss albino CD1 mouse assessed as inhibition of paw licking at 3 ng, icv by hot plate test; type: functional, organism-based; how it was run: as §1

Sequence of Mu-type opioid receptor (Rattus norvegicus, UniProt P33535) (P33535 whole entry): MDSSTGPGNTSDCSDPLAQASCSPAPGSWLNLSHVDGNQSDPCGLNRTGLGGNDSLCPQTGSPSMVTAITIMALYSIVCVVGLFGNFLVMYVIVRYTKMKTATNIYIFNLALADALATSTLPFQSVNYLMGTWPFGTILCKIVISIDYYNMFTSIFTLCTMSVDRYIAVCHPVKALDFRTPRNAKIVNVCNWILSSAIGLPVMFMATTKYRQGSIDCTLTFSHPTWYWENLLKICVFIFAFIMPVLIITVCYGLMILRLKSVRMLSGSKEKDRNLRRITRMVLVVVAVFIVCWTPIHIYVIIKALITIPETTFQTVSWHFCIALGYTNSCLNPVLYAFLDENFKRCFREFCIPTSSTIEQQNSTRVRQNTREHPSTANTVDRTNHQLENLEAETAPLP
Sequence of Delta-type opioid receptor (P33533 whole entry): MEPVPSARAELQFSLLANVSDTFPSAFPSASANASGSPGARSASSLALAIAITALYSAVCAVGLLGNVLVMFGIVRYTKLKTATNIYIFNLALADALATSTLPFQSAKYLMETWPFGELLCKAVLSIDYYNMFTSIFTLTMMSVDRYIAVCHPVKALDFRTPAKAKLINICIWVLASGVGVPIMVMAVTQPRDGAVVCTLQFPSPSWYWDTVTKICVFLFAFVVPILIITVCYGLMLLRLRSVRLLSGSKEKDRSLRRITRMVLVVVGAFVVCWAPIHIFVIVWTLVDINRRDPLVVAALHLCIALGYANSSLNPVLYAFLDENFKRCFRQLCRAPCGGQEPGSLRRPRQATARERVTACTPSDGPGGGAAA
T1 sequence (P35372 whole entry): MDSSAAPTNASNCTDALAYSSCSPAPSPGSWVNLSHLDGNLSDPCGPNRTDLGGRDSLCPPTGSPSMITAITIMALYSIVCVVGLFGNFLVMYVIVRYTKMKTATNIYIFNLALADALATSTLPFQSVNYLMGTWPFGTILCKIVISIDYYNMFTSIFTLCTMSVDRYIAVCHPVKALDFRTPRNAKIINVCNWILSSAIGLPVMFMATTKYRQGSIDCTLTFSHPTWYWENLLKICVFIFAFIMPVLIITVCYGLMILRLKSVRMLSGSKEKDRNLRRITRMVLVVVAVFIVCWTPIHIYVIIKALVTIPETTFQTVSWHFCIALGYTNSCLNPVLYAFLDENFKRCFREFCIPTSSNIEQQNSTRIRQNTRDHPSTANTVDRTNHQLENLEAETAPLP

Q: With NC(=O)[C@H](Cc1ccccc1)NC(=O)[C@H](Cc1c[nH]c2ccccc12)NC(=O)[C@@H]1CCCCN1C(=O)[C@@H](N)Cc1ccc(O)cc1 as the compound, how does the pIC50 (Mu-type opioid receptor [1]) read?
A: 7.69

Q: And the pIC50 [2]?
A: < 6.00

Q: What about the Ratio IC50 (Rattus norvegicus) of the same compound?
A: > 49

Q: And the half-life [3]?
A: 9.68 min

Q: For NC(=O)[C@H](Cc1ccccc1)NC(=O)[C@H](Cc1c[nH]c2ccccc12)NC(=O)[C@@H]1CCCN1C(=O)[C@@H](N)Cc1ccc(O)cc1 [ENDOMORPHIN-1], which half-life [3] is on record?
A: 6.02 min

Q: What does the source list for Cc1cc(O)cc(C)c1C[C@H](N)C(=O)N1CCC[C@@H](C(=O)N[C@@H](Cc2c[nH]c3ccccc23)C(=O)N[C@@H](Cc2ccccc2)C(N)=O)C1?
A: pIC50 (Mu-type opioid receptor [1]): 9.42; pIC50 [2]: 7.05; Ratio IC50 (Rattus norvegicus): 234; half-life [3]: 35.8 min

Q: With NC(=O)[C@H](Cc1ccccc1)NC(=O)[C@H](Cc1ccccc1)NC(=O)[C@@H]1CCCN(C(=O)[C@@H](N)Cc2ccc(O)cc2)C1 as the compound, how does the Activity (Mus musculus [4]) read?
A: Active

Q: What about the Activity (Mus musculus [5]) of the same compound?
A: inactive

Q: What about the Activity (Mus musculus [6]) of the same compound?
A: 150 min

Q: And the AC50 (Mus musculus [7])?
A: Not Active

Q: And the Activity (Mus musculus [8])?
A: inactive

Q: What about the Activity (Mus musculus [9]) of the same compound?
A: inactive

Q: And the Activity (Mus musculus [10])?
A: 150 min

Q: What about the Activity (Mus musculus [11]) of the same compound?
A: 150 min

Q: And the pIC50 (Mu-type opioid receptor [1])?
A: 10.40

Q: What about the pIC50 [2] of the same compound?
A: < 6.00

Q: What about the Ratio IC50 (Rattus norvegicus) of the same compound?
A: > 1000

Q: And the Ka (Mu-type opioid receptor [12])?
A: 570 M⁻¹ s⁻¹

Q: And the Kd (Mu-type opioid receptor [13])?
A: 0.55 s⁻¹

Q: And the half-life [3]?
A: 48 min

Q: And the Activity (Mus musculus [14])?
A: Dose-dependent effect

Q: With NC(=O)[C@H](Cc1ccccc1)NC(=O)[C@H](Cc1ccccc1)NC(=O)[C@@H]1CCCCN1C(=O)[C@@H](N)Cc1ccc(O)cc1 as the compound, how does the pIC50 (Mu-type opioid receptor [1]) read?
A: 7.10

Q: What about the pIC50 [2] of the same compound?
A: < 6.00

Q: What about the Ratio IC50 (Rattus norvegicus) of the same compound?
A: > 12.5

Q: And the half-life [3]?
A: 6.8 min

Q: With NC(=O)[C@H](Cc1ccccc1)NC(=O)[C@H](Cc1c[nH]c2ccccc12)NC(=O)C1CCN(C(=O)[C@@H](N)Cc2ccc(O)cc2)CC1 (H-Y[Inp]WF-NH2) as the compound, how does the pIC50 (Mu-type opioid receptor [1]) read?
A: 6.40

Q: What about the pIC50 [2] of the same compound?
A: 6.07

Q: What about the Ratio IC50 (Rattus norvegicus) of the same compound?
A: 2.15

Q: And the half-life [3]?
A: 78.5 min

Q: What does the source list for NC(=O)[C@H](Cc1ccccc1)NC(=O)[C@H](Cc1c[nH]c2ccccc12)NC(=O)[C@@H]1CCCN(C(=O)[C@@H](N)Cc2ccc(O)cc2)C1?
A: pIC50 (Mu-type opioid receptor [1]): 8.45; pIC50 [2]: < 6.00; Ratio IC50 (Rattus norvegicus): > 281; half-life [3]: 29.6 min

Q: Which Activity (Mus musculus [4]) does the source give for NC(=O)[C@H](Cc1ccccc1)NC(=O)[C@H](Cc1ccccc1)NC(=O)[C@@H]1CCCN1C(=O)[C@@H](N)Cc1ccc(O)cc1 [ENDOMORPHIN 2] here?
A: Active

Q: And the Activity (Mus musculus [15])?
A: 50 min

Q: And the Activity (Mus musculus [16])?
A: 50 min

Q: And the Activity (Mus musculus [17])?
A: 50 min

Q: What about the half-life [3] of the same compound?
A: 4.8 min

Q: Which Activity (Mus musculus [18]) does the source give for Cc1cc(O)cc(C)c1C[C@H](N)C(=O)N1CCC[C@@H](C(=O)N[C@@H](Cc2ccccc2)C(=O)N[C@@H](Cc2ccccc2)C(N)=O)C1 here?
A: Active

Q: What about the Activity (Mus musculus [5]) of the same compound?
A: inactive

Q: And the Activity (Mus musculus [6])?
A: >170 min

Q: What about the AC50 (Mus musculus [7]) of the same compound?
A: Not Active

Q: And the Activity (Mus musculus [8])?
A: inactive

Q: What about the Activity (Mus musculus [9]) of the same compound?
A: inactive

Q: What about the Activity (Mus musculus [10]) of the same compound?
A: >170 min

Q: What about the Activity (Mus musculus [11]) of the same compound?
A: >170 min

Q: And the pIC50 (Mu-type opioid receptor [1])?
A: 10.46

Q: And the pIC50 [2]?
A: 6.39

Q: And the Ratio IC50 (Rattus norvegicus)?
A: > 1000

Q: And the Ka (Mu-type opioid receptor [12])?
A: 515 M⁻¹ s⁻¹

Q: What about the Kd (Mu-type opioid receptor [13]) of the same compound?
A: 0.29 s⁻¹

Q: What about the half-life [3] of the same compound?
A: 30.9 min

Q: And the Activity (Mus musculus [14])?
A: Dose-dependent effect
